pIC50, pKi: −log10 of the molar value.

This is an account of results in ChEMBL document CHEMBL1133696, “Development of a lead inhibitor for the A16V+S108T mutant of dihydrofolate reductase from the cycloguanil-resistant strain (T9/94) of Plasmodium falciparum” (J Med Chem, 2000).

Assay [1] concerns the target Bifunctional dihydrofolate reductase-thymidylate synthase (Plasmodium falciparum K1, UniProt P13922, A16V/S108T). In words: Inhibition constant (Ki mut) against A16V+S108T Mutant DHFRs of Plasmodium falciparum.
Assay [2] relates to Plasmodium falciparum. In words: Growth inhibition IC50 against Plasmodium falciparum mutant T9/94. It counts as functional, organism-based. In outline:
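Parasites kept in human erythrocytes in RPMI 1640 with 25 mM HEPES pH 7.4, 0.2% NaHCO3, gentamicin and 10% human serum, at 37 °C under 3% CO2. Clones used were TM4/8.2 (wild-type DHFR) and T9/94 RC17 (A16V+S108T). Drug dilutions were made from DMSO stocks, final DMSO 0.1%, and added to a 1.5% cell suspension at 1-2% parasitemia. After 24 h, 0.25 µCi [3H]-hypoxanthine was added for a further 18-24 h, then scintillation counting. IC50 taken from a sigmoidal curve.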

The target in assay [3] is Bifunctional dihydrofolate reductase-thymidylate synthase (Plasmodium falciparum K1) (UniProt P13922). In words: Evaluated for activity of relative to Cycloguanil.
Assay [4] has the same target. In words: Evaluated for activity of compound relative to Cycloguanil.
The target is the same in assay [5]. Kind of assay: Ratio of inhibitory constant of mutant by wild-type DHFRs of Plasmodium falciparum.
The subject of assay [6] is Plasmodium falciparum. Kind of assay: Growth inhibition (IC50) against Plasmodium falciparum wild-type TM4/8.2. It counts as functional, organism-based. The gist of the method:
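TM4/8.2 clone (wild-type DHFR) grown in human erythrocytes, RPMI 1640 with 25 mM HEPES pH 7.4, 0.2% NaHCO3, gentamicin, 10% human serum, 37 °C, 3% CO2. Drug from DMSO (final 0.1%), 1.5% cell suspension at 1-2% parasitemia; [3H]-hypoxanthine added after 24 h, a further 18-24 h incubation. IC50 from sigmoidal incorporation-versus-concentration curve.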

In assay [7] the target is Bifunctional dihydrofolate reductase-thymidylate synthase (Plasmodium falciparum K1) (UniProt P13922). Kind of assay: Selectivity ratio of growth inhibition against Plasmodium falciparum TM4/8.2(wild-type) and T9/94(mutant). It counts as functional.

Sequence of Bifunctional dihydrofolate reductase-thymidylate synthase (Plasmodium falciparum K1) (P13922 whole entry, looked up): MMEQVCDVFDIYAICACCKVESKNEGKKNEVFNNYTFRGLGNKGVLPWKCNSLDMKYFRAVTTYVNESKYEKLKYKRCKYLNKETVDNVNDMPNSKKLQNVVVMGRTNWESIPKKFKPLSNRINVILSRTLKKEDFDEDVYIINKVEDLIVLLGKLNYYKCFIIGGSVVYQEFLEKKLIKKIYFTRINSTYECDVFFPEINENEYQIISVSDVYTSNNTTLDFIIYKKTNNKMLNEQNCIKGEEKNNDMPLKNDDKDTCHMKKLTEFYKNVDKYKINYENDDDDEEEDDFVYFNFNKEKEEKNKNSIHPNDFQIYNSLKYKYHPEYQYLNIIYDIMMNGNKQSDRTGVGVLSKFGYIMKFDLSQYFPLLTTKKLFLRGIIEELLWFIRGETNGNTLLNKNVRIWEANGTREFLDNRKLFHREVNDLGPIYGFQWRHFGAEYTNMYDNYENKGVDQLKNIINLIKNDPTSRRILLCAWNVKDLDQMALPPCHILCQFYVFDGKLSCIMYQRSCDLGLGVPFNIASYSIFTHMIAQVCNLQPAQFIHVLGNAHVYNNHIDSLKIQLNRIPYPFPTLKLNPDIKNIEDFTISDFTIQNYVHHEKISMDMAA
Sequence of Bifunctional dihydrofolate reductase-thymidylate synthase (P13922 whole entry, looked up, stated change not applied): as the sequence (P13922 whole entry, looked up) above

Broadly, the pKi is the Ki on a negative log10 scale, so that one unit is a factor of ten. A higher pKi goes with a small Ki. What is called pIC50 is the IC50 on a negative log10 scale, so that one unit is a factor of ten. A high value points to a small IC50. With `CC1(C)N=C(N)N=C(N)N1c1ccc(Cl)c(Cl)c1` [CHLORCYCLOGUANIL], the negative logarithm of the Ki (pKi) in assay [1] is 6.88. Moreover, the pIC50 with Plasmodium falciparum [2] is 6.51; with Plasmodium falciparum [6], 8.40. For the same molecule, the Relative activity was determined as 0.73 in assay [3] and 0.1 in assay [4]. The Ratio in assay [5] came out at 119. Besides, the IC50 ratio in assay [7] came out at 76.8.
